As a reminder, the GI50 is the concentration that inhibits growth by half. A higher GI50 goes with less potent growth inhibition. The term IC50 denotes the concentration that inhibits the measured activity by half. Read a high IC50 as weaker potency in that assay.

Bounds are passed on as bounds.

Data on eight compounds can be found in ChEMBL document CHEMBL1151259, “Hemisynthetic secofriedelane triterpenes with inhibitory activity against the growth of human tumor cell lines in vitro” (J Nat Prod, 2004).

The test system of one assay is SF-268. Briefly: Cytotoxicity against human SF268 cells after 48 hrs by SRB assay. Format: functional, cell-based. The conditions noted are these: SF-268, 48 h. The method, boiled down: (§1)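 Compounds dissolved in DMSO and freshly diluted in culture medium, final DMSO 0.25%. Growth inhibition read by sulforhodamine B protein staining per the NCI screening protocol. Doxorubicin as positive control. GI50 given as mean ± SEM of 3-6 independent experiments, each in duplicate.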
On the technique in general: Sulforhodamine B stains cellular protein and so reports cell mass.

For a further assay, the system named is MCF7. Briefly: Cytotoxicity against human MCF7 cells after 48 hrs by SRB assay. The assay is classed as functional, cell-based. The conditions noted are these: MCF7, 48 h. The method in brief:
as §1

A further assay deals with NCI-H460. Kind of assay: Cytotoxicity against human NCI-H460 cells after 48 hrs by SRB assay. The assay is classed as functional, cell-based. The conditions noted are these: NCI-H460, 48 h. The method in brief: as §1
A short description of assay [1]: Antiproliferative activity against human lymphocytes. The conditions noted are these: Lymphocyte. The assay is classed as cell-based.

On to `CC1(C)CC[C@]2(C)CC[C@]3(C)[C@H]4CC[C@@]5(C)[C@@H](CCC(=O)[C@]5(C)O)[C@]4(C)CC[C@@]3(C)[C@@H]2C1`, for which the GI50 in the assay with SF-268, in the assay with MCF7 and in the assay with NCI-H460 was more than 50 µM throughout.

With `COc1cccc2c1C(=O)c1c(O)c3c(c(O)c1C2=O)C[C@@](O)(C(=O)CO)C[C@@H]3O[C@H]1C[C@H](N)[C@H](O)[C@H](C)O1` [DOXORUBICIN], the 50% growth inhibitory concentration (GI50) in the assay on SF-268 stood at 0.094 µM; in the assay with MCF7 it was 0.0428 µM; with NCI-H460 it was 0.094 µM.

In the case of `C[C@@H](C(=O)O)[C@@]1(C)CC[C@H]2[C@@](C)(CC[C@@]3(C)[C@@H]4CC(C)(C)CC[C@]4(C)CC[C@]23C)[C@@H]1CC=O`, the IC50 in the assay with SF-268 came to 5.4 µM; in the assay with MCF7, 5.4 µM; in the assay with NCI-H460 it was 5.4 µM; in assay [1], 10.7 µM.

On to `CC(=O)[C@@]1(C)CC[C@H]2[C@@](C)(CC[C@@]3(C)[C@@H]4CC(C)(C)CC[C@]4(C)CC[C@]23C)[C@@H]1CCC(=O)O`, for which the GI50 in the assay on SF-268 is 24.6 µM; with MCF7 it was 26.9 µM; in the assay with NCI-H460 it was 32.8 µM.

`COC(=O)CC[C@H]1[C@]2(C)CC[C@@]3(C)[C@@H]4CC(C)(C)CC[C@]4(C)CC[C@]3(C)[C@H]2CC[C@]1(C)C(C)=O`: the concentration for 50% growth inhibition (GI50) in the assay on SF-268, in the assay with MCF7 and in the assay on NCI-H460 was more than 110 µM each time.

In the case of `COC(=O)C[C@H]1[C@]2(C)CC[C@@]3(C)[C@@H]4CC(C)(C)CC[C@]4(C)CC[C@]3(C)[C@H]2CC[C@]1(C)C(C)=O`, the concentration for 50% growth inhibition (GI50) came to 106 µM with SF-268, 101 µM with MCF7 and 93.9 µM in the assay on NCI-H460.

As to `CC1(C)CC[C@]2(C)CC[C@]3(C)[C@H]4CC[C@@]5(C)[C@@H](CCC(=O)[C@@]5(C)O)[C@]4(C)CC[C@@]3(C)[C@@H]2C1`, the 50% growth inhibitory concentration (GI50) in the assay on SF-268, with MCF7 and in the assay on NCI-H460 was more than 110 µM in each case.

In the case of `CC(=O)[C@@]1(C)CC[C@H]2[C@@](C)(CC[C@@]3(C)[C@@H]4CC(C)(C)CC[C@]4(C)CC[C@]23C)[C@@H]1CC(=O)O`, the 50% growth inhibitory concentration (GI50) in the assay on SF-268 came out at 12.9 µM; in the assay with MCF7 it was 10.9 µM; in the assay with NCI-H460 it was 17.6 µM.
